Assay results from ChEMBL document CHEMBL4513216, “Probing the Open Global Health Chemical Diversity Library for Multistage-Active Starting Points for Next-Generation Antimalarials” (ACS Infect Dis, 2020).

Assay: Toxicity liver stage against HepG2, at 10uM
Type: cell-based
Design: test concentration 10 uM, cell line HepG2-A16-CD81EGFP
Conditions: human, HepG2-A16-CD81EGFP cells; read-out: INHIBITION
Procedure, shortened: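 Uninfected HepG2-A16-CD81EGFP cells, 3 × 10^3 per well, 1536-well, plated on prespotted compound at 10 μM final, parasite-free screening media added to match infected plates; puromycin 10 μM positive, DMSO 0.5% negative; run in parallel with 48 h PbLuc assay at 37 °C, 5% CO2; viability by CellTiter-Glo luminescence, normalized to controls.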

SMILES	cytotoxicity at 10 µM [%]
COCCN1CCC(NC(=O)C/C=C/c2ccc(C(C)C)cc2)CC1	-0.616
O=C(C1CCC1)N1C[C@@H](c2ccsc2)[C@@H]2CN(C3CCCCC3)CC[C@@H]21	1.32
FC(F)(F)CCN(Cc1ccon1)C1CCC1	1.19
CCOc1ccccc1OCCN(C)Cc1nccn1C	-3.8
CCn1cc(-n2cc3nc(N(C)C)[nH]cc-3c2=O)cn1	10.2
Cc1ccccc1C(C#N)NC(=O)CCCOc1cccnc1 (stereo unspecified)	-0.398
CCc1n[nH]c(C2CN(C(=O)c3cnc[nH]3)CCO2)n1 (stereo unspecified)	-0.481
CC(C)c1ccc(CN2CCC(CNS(=O)(=O)C3CC3)C2)cc1 (stereo unspecified)	-1.37
Cc1cnn(CC2CCCCN2Cc2nnc(C3CC3)n2C)c1 (stereo unspecified)	2.36
Cc1oncc1C(=O)N[C@@H]1CN(CC2CC2)C[C@@H]2CCCO[C@@H]21	-103
Cc1ccc2[nH]c(=O)c(CN(C)Cc3cc(C4CC4)[nH]n3)cc2c1	-3.07
COc1ccc(C2=CCN(C(=O)CN(C)CC(C)C#N)CC2)cc1 (stereo unspecified)	-9.52
CS(=O)(=O)N1C[C@H]2CNC[C@@]2(C(=O)NCCOc2ccccc2)C1	2.1
CC(=O)N1CCC(c2ccnc(Nc3cncnc3)n2)C1 (stereo unspecified)	0.951
COc1ccccc1-c1cc(NC(=O)CCS(=O)(=O)C2CCCC2)[nH]n1	-123
CC(C)COCC(NC(=O)c1ccncc1)c1ccco1 (stereo unspecified)	-9.53
Cc1cc(C)n(CC2CCCN2C(=O)c2cc[nH]n2)n1 (stereo unspecified)	-3.8
COCCOc1ccc(-c2noc([C@@H]3CCCN3C3CCC3)n2)cn1	-4.26
Cc1cc(C(=O)Nc2cccn(Cc3ccccc3)c2=O)no1	-1.55
O=C(Cc1ccc(F)cc1)N1CCN(CC(O)c2ccccc2)CC1 (stereo unspecified)	-11.2
O=C(COC1CCCCC1)Nc1ccn(Cc2cccnc2)n1	5.17

SMILES	cytotoxicity at 10 µM [%]
Cc1nc(COCC2CNCc3nccn3C2)cs1 (stereo unspecified)	1.79
COCCN1CCC(NCc2cccc(F)c2)C1 (stereo unspecified)	-8.85
CN(C)C(=O)CN1C[C@H]2CC[C@@H](C1)N(Cc1ccc3nsnc3c1)C2	2.3
CCOC(=O)N1CCN(c2nc(C)ncc2CC)CC1	-61.2
O=C(c1ccccc1)N1C[C@H]2CC[C@@H](C1)N(S(=O)(=O)c1cccnc1)C2	-9.33
O=C(NCc1nc[nH]n1)c1cc(COc2ccccc2F)[nH]n1	-3.58
C=C(C)CN1CCC(NC(=O)NCCc2ccccc2OC)CC1	14.2
O=C(NCCN1CCOCC1)c1ccn(COc2ccc(F)cc2)n1	6.17
CCN(Cc1cnn(C)c1)C[C@H]1CC[C@@H](Cc2ccc(OC)nc2)O1	1.94
COCC(=O)NCc1cccc(OCCN(C)C2CCOCC2)c1	8.35
CCc1noc(CN(C)C(=O)c2ccnc(OC3CCC3)c2)n1	4.86
CCOC[C@H]1CC[C@H]2[C@H](CCN2S(=O)(=O)Cc2ccccc2)O1	8.61
Cc1ccc(N2CCCC(N(C)Cc3noc(C4CC4)n3)C2)nn1 (stereo unspecified)	1.6
Cc1ccc(CS(=O)(=O)CC(=O)NCc2ccccc2F)cc1	0.515
Cc1noc(C)c1CN(C)C(=O)C1CCCN1S(N)(=O)=O (stereo unspecified)	7.89
COc1ccc(F)c(F)c1CN1CCN(CC(C)C)C(=O)C1C (stereo unspecified)	-6.29
CC(C)c1nsc(N2CCOC3(CCCC3)C2)n1	0.243
CCc1nc(CN2CCN(C(=O)C3(C#N)CCCC3)CC2)cs1	0.38
Cc1cccc(CN2CCN(c3ncnc4[nH]ccc34)CC2CCO)n1 (stereo unspecified)	10.8
CC(=O)c1ccc(-n2c(C)cn(CCC(=O)NC(N)=O)c2=O)cc1	14.3
Cc1cc(C)n(CC2CN(Cc3nc4ccccc4s3)CCO2)n1 (stereo unspecified)	3.93

SMILES	cytotoxicity at 10 µM [%]
Cc1c(C(C)NCC2CCCC2)cnn1-c1ccc(F)cc1F (stereo unspecified)	9
O=C(Nc1ccc(-n2cccn2)cc1)N1C[C@H](O)[C@@H](N2CCOCC2)C1	-45.9
COc1ccc2c(c1)C(NCCc1c(C)noc1C)CCCO2 (stereo unspecified)	-2.79
COc1cc(CNC(=O)C(C)SC)cc(Br)c1OC (stereo unspecified)	0.247
CN(C)C(=O)CC1CC2(CCNCC2)c2cc(F)ccc21 (stereo unspecified)	6.54
Cc1cc(N2CCN(C(=O)c3cc(Cl)c[nH]3)CC2)nc(N)n1	-6.28
CC(C)CC(=O)N1CCN(c2cc(N(C)C)cnn2)CC1	4.17
CNC(=O)c1[nH]nc2c1CN(c1cc(C3CCCNC3)nc(C)n1)CC2 (stereo unspecified)	-51.8
CCc1nc(CN2CCN(C(=O)c3csnn3)CC2)cs1	-9.04
C[C@H]1C(=O)NC[C@H]2CN(Cc3ccccc3)C[C@H]21	1.47
CC(Cn1cccn1)C(=O)N1CCC(Nc2cccnn2)CC1 (stereo unspecified)	-9.28
Cc1cc(C)n(CC2(CNC(=O)C(c3ccccc3F)N(C)C)CC2)n1 (stereo unspecified)	1.64
CN1[C@@H]2CC[C@H]1CN(C(=O)c1sccc1S(N)(=O)=O)CC2	1.95
CCC1CCCCN1C(=O)c1ccnc(N(C)C)c1 (stereo unspecified)	-0.743
CCN1CCC2(CC1)CC(NCc1ccncc1)c1ccccc1O2 (stereo unspecified)	0.254
Cc1cc(C)n(C2CN(c3ncnc4c3CCNCC4)C2)n1	7.99
c1ccc(Cc2nnc(CN3CCCC3Cn3cccn3)o2)cc1 (stereo unspecified)	-11.7
NC(=O)c1ccc2c(c1)nc1n2CCN(Cc2cccnc2)C1	10.3
Cc1ccsc1CNc1ccc(C(=O)N2CCNC(=O)C2)cn1	7.04
COC(=O)c1ccc(OCC(=O)N(C)Cc2ccsc2)c(OC)c1	5.98
COCCOc1cccc(C(=O)N2CCCC(n3ccnc3C)C2)c1 (stereo unspecified)	-12

SMILES	cytotoxicity at 10 µM [%]
O=S1(=O)CCCN(Cc2ccccc2OCC(F)(F)F)CC1	9.11
Cc1ccc(S(=O)(=O)CCC(=O)N(C)Cc2cnn(C)c2)cc1	-2.9
CCCC(NC(=O)c1cc(C)ccc1O)c1nnn[nH]1 (stereo unspecified)	-3.26
O=C(NCc1cnc2n1CCN(Cc1ccsc1)CC2)C1CCC1	-2.53
CC(C)c1nc(C2CCCN(C(=O)CN3CCN(C)CC3)C2)no1 (stereo unspecified)	3.8
Cc1cccc(-c2noc(CN3CCc4nn(C)c(=O)cc4C3)n2)c1	5.15
CCc1nc(CC)n(CC(=O)N(CC)CC)n1	3.1
CCCn1cc(-c2cc(-c3cnc(OC)nc3)c(C#N)c(N)n2)c(C)n1	2.89
Cc1cc(C2CCCN(Cc3ncc(C(C)C)o3)C2)n[nH]1 (stereo unspecified)	4.29
Cc1cc(CN2CCc3c(CNc4ncccn4)cncc3C2)oc1C	-82.6
Cc1cnn(CCNCC(=O)N2CCN(c3ccccn3)CC2)c1	1.22
CC(C)N(C)C(=O)C1=NOC2(CCN(C(=O)c3ccc(Cl)cc3)C2)C1 (stereo unspecified)	-16.7
Cc1nc(C)n(CC2CCCN(CC(=O)NC3CCOCC3)C2)n1 (stereo unspecified)	-11.8
Cc1ccccc1Oc1ncccc1CNC1CCC1	-1.27
O=C(c1ccccc1)N1CCN(C2CCc3ccc(F)cc32)CC1 (stereo unspecified)	11.1
O=C(Cn1ccc(-c2ccccc2)n1)N1CCN(C(=O)C2CC2)CC1	-6.58
COc1cccc(-n2nnc(C(=O)N3CCNC(=O)C3)c2C)c1	-10.3
CC(C)C(=O)NCCCn1ncc2c(Cl)cccc21	-21.6
